Laboratory results from PubChem BioAssay.
The source made the active and inactive calls.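 How the source made its calls, unless noted: active means inhibition at or above 50% at 10 µM; inactive means inhibition below 50%.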

Columns and labels:
[1] = inhibitors of TNFa-induced NFkB p65 translocation, primary screen, imaging, HUVEC, MLSMR starter and 10KST1 sets (AID 438;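 active means inhibition above 20% together with a positive visual image hit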;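 further: compound added about 3h40 before a 20 min TNFalpha stimulation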;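 on inhibition: signal is the nuclear over cytoplasmic p65 intensity ratio per well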); details: HUVEC TNFa-induced p65 nuclear translocation; cell count: measured here: nuclei count (cytotoxicity indicator), at 2.08 µM; inhibition: at 2 µM, stronger effect = higher value, 0% TNFa-plus-vehicle, 100% no-TNFa wells
[2] = reduction of polyQ htt aggregates in cells – imaging, exon1htt(103Q)mCFP cells, high-content imaging, primary screen (AID 483;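 active means visual image review flags a hit and inhibition of aggregation exceeds 20%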;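 further: compound exposure lasted 3 days before fixation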;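 on nuclei count: percent of the per-plate median nuclei count of sample wells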); details: exon1htt(103Q)mCFP cell line, aggregate imaging, at 2 µM; inhibition of aggregation: stronger effect = higher value; nuclei count: measured here: cell count, toxicity
[3] = endothelial E-selectin expression blockers – imaging, HUVEC, immunofluorescence, MLSMR starter and 10KST1 sets, primary screen (AID 487;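 active means visually confirmed hit in the image check and inhibition above 20%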;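 on inhibition: signal is fraction of cell area covered by stained E-selectin grains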;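 on nuclei count: 100% = median nuclei count of all wells on the same plate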); details: HUVEC TNFalpha-induced E-selectin immunofluorescence imaging, at 2 µM; inhibition: stronger effect = higher value; nuclei count: measured here: cell number, toxicity
[4] = molecular target: Voltage-gated potassium channel subunit beta-2 (Rattus norvegicus) (UniProt P62483); experiment: inhibitors of rat Kvbeta2 reductase activity – biochemical, NADPH fluorescence, primary screen (AID 622;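 active means fluorescence slope higher than the sample average by over 3 SD, cut at about -0.22 in these data, passing the limit was not always enough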;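 further: slope of raw intensity against log time taken from 70 to 1610 s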); details: recombinant KvBeta, 4-cyanobenzaldehyde reduction, at 10 µM, stronger effect = higher value
[5] = molecular target: Voltage-gated potassium channel subunit beta-2 (Rattus norvegicus) (UniProt P62483); experiment: enhancers of rat Kvbeta2 NADPH turnover – biochemical, NADPH fluorescence, primary screen (AID 623;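 active means NADPH fluorescence slope more negative than the mean of all samples by about 3 SD, 99.7% confidence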;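 further: fluorescence intensity change per second fitted from 20 to 320 s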); details: Recombinant KvBeta, NADPH fluorescence decrease slope, 10 min; at 10 µM; stronger effect = lower value
[6] = molecular target: Muscarinic acetylcholine receptor M4 (Homo sapiens) (UniProt P08173); experiment: M4-linked GIRK flux change, two-sided – cell-based, HEK293 M4/GIRK, thallium flux, BTC-AM, M4 allosteric agonist project, primary screen (AID 625;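 active means fluorescence slope after compound addition differing from the mean of all tested samples at 99.7% confidence, mostly higher but some lower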;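 further: thallium influx through GIRK channels coupled to M4 in HEK293 cells with BTC-AM dye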); details: at 10 µM, actives lie on both sides
Procedure, shortened: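 Material: M4/GIRK1/GIRK2 stable HEK293 cell line. Medium: pH 7.3 thallium assay buffer. Dosing: single compound concentration, 10 µM final. Schedule: 1 h dye loading, 2 min kinetic read. Measured by: kinetic fluorescence with BTC-AM dye. Read-out: post-addition slope, 15–24 s, of baseline-normalized fluorescence. Benchmarks: carbachol and DMSO controls.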

[7] = blockers of RIG-like receptor reporter activation – cell-based, Sendai virus stimulus, luciferase, 10K MLSCN set, TLR/RLR signaling modifier project, primary screen (AID 602276); details: HEK293 RL24 IRF3 luciferase reporter, at 10 µM, stronger effect = higher value;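 further: firefly luciferase from ISG56 promoter only with Renilla not read in this screen; 0% = Sendai virus plus DMSO and 100% = medium plus DMSO without virus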
[8] = TLR3 IRF3 reporter activation blockers – cell-based, poly I:C stimulus, luciferase, 10K MLSCN set, primary screen (AID 602277;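 active means inhibition of the reporter signal at or above 50%; inactive means inhibition below 50%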); details: HEK293-TLR3 RL24 IRF3 luciferase reporter, at 10 µM, stronger effect = higher value

Muscarinic acetylcholine receptor M4 (Homo sapiens), sequence (P08173 whole entry, looked up): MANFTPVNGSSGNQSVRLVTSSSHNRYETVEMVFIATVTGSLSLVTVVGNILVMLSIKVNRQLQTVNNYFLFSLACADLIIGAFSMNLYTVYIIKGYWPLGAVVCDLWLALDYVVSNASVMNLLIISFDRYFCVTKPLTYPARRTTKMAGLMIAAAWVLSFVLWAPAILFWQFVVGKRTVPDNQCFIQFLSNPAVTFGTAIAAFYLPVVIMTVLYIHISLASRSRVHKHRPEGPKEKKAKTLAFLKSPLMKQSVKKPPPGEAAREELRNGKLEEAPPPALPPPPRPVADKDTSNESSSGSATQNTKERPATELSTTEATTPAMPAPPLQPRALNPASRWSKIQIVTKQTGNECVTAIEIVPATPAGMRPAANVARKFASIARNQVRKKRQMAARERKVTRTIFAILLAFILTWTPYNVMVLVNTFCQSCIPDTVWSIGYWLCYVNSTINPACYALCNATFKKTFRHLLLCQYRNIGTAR
Voltage-gated potassium channel subunit beta-2 (Rattus norvegicus), sequence (P62483 whole entry, looked up): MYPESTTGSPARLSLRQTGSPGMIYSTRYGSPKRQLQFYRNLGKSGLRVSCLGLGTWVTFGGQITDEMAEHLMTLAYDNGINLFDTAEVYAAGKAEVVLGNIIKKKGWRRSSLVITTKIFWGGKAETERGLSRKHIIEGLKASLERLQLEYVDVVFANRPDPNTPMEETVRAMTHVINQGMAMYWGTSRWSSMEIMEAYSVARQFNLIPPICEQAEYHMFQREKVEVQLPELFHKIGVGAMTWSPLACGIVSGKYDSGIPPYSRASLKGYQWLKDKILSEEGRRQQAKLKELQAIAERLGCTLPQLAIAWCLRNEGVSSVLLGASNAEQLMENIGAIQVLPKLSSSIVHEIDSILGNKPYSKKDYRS

Compound | cell count [1] | inhibition [1] | inhibition of aggregation [2] | nuclei count [2] [%] | inhibition [3] | nuclei count [3] [%] | fluorescence slope [4] | NADPH fluorescence slope [5] | fluorescence slope [6] | inhibition [7] | inhibition [8]
COc1cccc(CC(NC(C)=O)C(=O)NC2CCN(c3c4c(nc5ncnn35)CCC4)CC2)c1 (centres undefined) | 767 | -6.8% (inactive) | -4.2% (inactive) | 114 | -37.8% (inactive) | 140 | -0.464 (inactive) | -5.8e-05 (inactive) | 0.00506 (inactive) | 17.1% (inactive) | 22.9% (inactive)
c1ccc2c3nnc4n(c-3nc2c1)CCCS4 | 472 | 4.1% (inactive) | 0.4% (inactive) | 101 | 17.9% (inactive) | 112 | -0.444 (inactive) | -2.5e-05 (inactive) | 0.00387 (inactive) | -12.6% (inactive) | -19.6% (inactive)
CC(C)(C)C(=O)N=C1SC2CS(=O)(=O)CC2N1c1ccc2c(c1)OCO2 (centres undefined) | 454 | 5.8% (inactive) | 2% (inactive) | 96.6 | 6.6% (inactive) | 132 | -0.546 (inactive) | -4.1e-05 (inactive) | 0.0052 (inactive) | -0.393% (inactive) | 7.75% (inactive)
O=C(c1ccc(NS(=O)(=O)c2cccs2)cc1)N1CCCCC1 | 287 | 5% (inactive) | -0.8% (inactive) | 74.9 | -31.7% (inactive) | 96.5 | -0.474 (inactive) | -3.6e-05 (inactive) | 0.00524 (inactive) | 0.00146% (inactive) | -12.6% (inactive)
Cc1ccc(C(C)C)c(OCc2nnc(SCC(=O)Nc3ncc(C)s3)n2C)c1 | 663 | 0.5% (inactive) | -35.5% (inactive) | 108 | -36.3% (inactive) | 108 | -0.545 (inactive) | -3.2e-05 (inactive) | 0.00564 (inactive) | 9.43% (inactive) | 12.4% (inactive)
Cc1cc(C(=O)CSCc2nnc3n(CCC(C)C)c(=O)c4ccccc4n23)c(C)n1C | 284 | -11.2% (inactive) | -1.8% (inactive) | 94.2 | -26.1% (inactive) | 88.8 | -0.558 (inactive) | 3.1e-06 (inactive) | 0.00507 (inactive) | 14.8% (inactive) | 26.1% (inactive)
Oc1ccc(N2CCN(C(c3cccnc3)c3nnnn3Cc3ccccc3)CC2)cc1 (centres undefined) | 612 | 1.4% (inactive) | -2.4% (inactive) | 118 | -71.6% (inactive) | 113 | -0.468 (inactive) | -0.000313 (inactive) | 0.0054 (inactive) | 9.52% (inactive) | -11.5% (inactive)
COc1cccc2cc(C(=O)n3ccc(C)n3)c(=O)oc12 | 297 | -8% (inactive) | -15.2% (inactive) | 93.5 | 10.9% (inactive) | 88.2 | -0.409 (inactive) | 1.2e-05 (inactive) | 0.00485 (inactive) | 13.4% (inactive) | 12.3% (inactive)
O=C(COc1ncnc2ccccc12)NCc1ccc2c(c1)OCO2 | 345 | -1.6% (inactive) | -8.2% (inactive) | 101 | -38.6% (inactive) | 105 | -0.584 (inactive) | -5e-06 (inactive) | 0.00352 (inactive) | 15.1% (inactive) | 16.2% (inactive)
